The list is not random: actives were taken first. Their share in the collection is about 3.8%.
HCV NS3 hel inh: inhibitors of Hepatitis C virus NS3 helicase; NS3 helicase DNA unwinding, Cy5 molecular beacon fluorescence; inhibition, % at 10.9 µM; 0.56% of 290,000 active;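 active = inhibition above the mean of all tested compounds plus 3 SD, set per campaign, cut at about 35% in these data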;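 also: 0% = DMSO wells and 100% = thioflavine S control wells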
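Assay system: hepatitis C virus NS3 helicase domain fragment enzyme. Also added: annealed dual-labelled DNA beacon duplex, ATP-started. Timing: 1 h reaction at 25 °C, ATP-initiated. Technique: Cy5 fluorescence at 0 and 60 min, beacon hairpin quenching. Evaluation: % inhibition of unwinding. Replication: one well per compound.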
HSP90 inh: blocks HSP90-mediated luciferase refolding in reticulocyte lysate; Rabbit reticulocyte lysate, luciferase refolding luminescence, 3 h; inhibition, % at 5.6 µM; 0.91% of 290,000 active;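 active = inhibition above the screen-wide mean plus 3 SD, computed separately per campaign, cut at about 16% in these data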;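 also: 0% = DMSO wells and 100% = 60 µM geldanamycin wells; inhibitors lower the luminescence because luciferase stays unfolded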
Lipid droplet: modulators of hepatic lipid droplet formation; inhibition, % at 6.5 µM; AML12 mouse hepatocytes, oleate lipid droplets, BODIPY imaging; 0.4% of 240,000 active; AID 1656;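 active = lipid droplet intensity inhibited by at least 50%, with more than 500 cells counted; inconclusive = wells with under 300 cells, treated as cytotoxic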
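Test system: AML12 hepatocytes (mouse); reagent: oleate loading, 100 µM; dosing: one dose, 6.5 µM compound; incubation: overnight exposure; signal: fluorescence imaging, 20x objective, two fields per well; read-out basis: % inhibition of corrected integrated BODIPY droplet signal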
HSF1 activator: increases HSF-1 driven luciferase reporter signal; AID 504408; NIH3T3-HGL HSF-1 luciferase reporter, MG132, 8 h; 100% = twice DMSO control signal; activation, % at 9 µM; 1.7% of 300,000 active;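 active = mean replicate activation of at least 50% with a set share of replicates each reaching 50%; inconclusive = only one of those two conditions met; inactive = mean below 50% and too few replicates reaching it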;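 also: 0% = median of the neutral control wells and 100% = twice that signal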
HSF1 inhib: HSF1 inhibition. NIH3T3-HGL HSE-luciferase, MG132-induced, luminescence 8 h; active compounds read low. activity change, negative = inhibition, % at 7.5 µM (by protocol). 0.77% of 300,000 active;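 active = more than half of replicate wells show activity change below -50%, luminescence cut by over half; inconclusive = some wells, but at most half, below -50%; inactive = no replicate well below -50%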;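 also: luciferase reports HSF-1 transcriptional activity via heat shock element; 0% = median of DMSO wells and -100% = zero luminescence signal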
* = called active by the depositor; ? = inconclusive; nt = no result given.

SMILES	HCV NS3 hel inh	HSP90 inh	Lipid droplet	HSF1 activator	HSF1 inhib
COc1nn(-c2ccccc2)c(=O)c(Cl)c1Cl	-4.3	-5.0	2.5	-93.6	-93.2*
Cc1ccc(NC(=O)N2CCCc3ccccc32)cc1	-4.3	0.2	0.0	39.6	5.5
COc1cccc(C2c3cc4c(cc3OC(N3CCOCC3)C2C)OCO4)c1O (stereo not drawn)	nt	nt	nt	-1.0	-1.0
COc1ccc(CNC(=O)c2c(C)nc3ccccn23)cc1	-2.7	2.1	-10.4	5.2	1.2
COc1ccc2c(c1)c(CC(=O)NCc1cc([N+](=O)[O-])ccc1O)c(C)n2C(=O)c1ccc(Cl)cc1	12.4	2.8	5.9	5.3	10.5
O=C(O)c1cccc(S(=O)(=O)Nc2ccc(OCc3ccccc3)cc2)c1	9.6	-4.1	8.3	-3.6	2.4
COc1ccc(-c2cc3ncnc(Cl)c3s2)cc1	2.6	11.5	-5.7	44.0	26.1
CC(C)C(=O)N1CCN(CCN2C(=O)c3cccc4cccc(c34)C2=O)CC1	1.4	-1.8	-0.1	17.1	6.9
COc1ccc(Cc2n[nH]c(=S)n2N)cc1OC	-8.3	3.2	-0.9	8.6	3.8
COc1ccc(C(CC(=O)c2ccc(C)cc2)C(C#N)C#N)cc1OC (stereo not drawn)	-8.2	-3.2	24.2	73.0*	50.4
O=C1/C(=C\c2ccccc2)SC(=S)N1CCC(=O)N1CCCCC1CCO (stereo not drawn)	-13.0	-1.5	-5.0	3.7	6.8
Cc1nc2ccccn2c1C(=O)/C=C/c1ccc(F)cc1	1.7	-2.1	nt	199.7*	175.1
Cc1ccc(C(=O)NCC#N)cc1	-4.3	1.2	6.4	2.7	-0.1
CC(NC(=O)COc1ccccc1Cl)c1ccccc1 (stereo not drawn)	3.9	-1.4	-16.0	-14.8	1.0
O=[N+]([O-])c1ccc(C2CN=C(Nc3ccccc3)S2)cc1 (stereo not drawn)	-11.9	3.3	3.3	64.5*	43.6
CCN(CC)c1ccc(/C=N/NC(=O)C(O)(c2ccccc2)c2ccccc2)o1	30.4	-1.1	-6.2	281.1*	163.8
CC(=O)Nc1ccc(N/C=C/C(=O)C(C)(C)C)cc1	-0.7	-1.5	-7.2	62.6*	34.7
Cc1ccccc1-c1nnc(CS(=O)(=O)c2ccccc2)o1	6.2	13.3	-9.3	127.1*	76.1
O=C(NN=C1CCCC1)c1cccs1	2.9	-3.5	14.9	36.3	25.9
COc1cccc(C(=O)CC(=O)C(=O)Nc2cc(OC)c(OC)c(OC)c2)c1	5.1	2.6	nt	-62.3	-57.5*
Cc1nc(C)c(-c2csc(Nc3cccc(O)c3)n2)s1	-13.0	-5.6	-9.7	10.4	-10.9
O=C1Nc2cc(Cl)ccc2Nc2cscc21	nt	nt	nt	-0.5	-0.4
COc1ccc(NS(=O)(=O)c2cn(C)cn2)c(OC)c1	1.8	-2.4	-7.0	-4.9	0.4
Cc1ccc(O)c(NC(=O)C2CCCCC2)c1	14.0	-0.2	-5.3	68.4*	67.9
Cc1ccc(NC(=O)NC(=O)CN2CCN(c3ccc(O)cc3)CC2)c(C)c1	-3.9	-6.4	6.1	-73.2	-65.5*
SMILES	HCV NS3 hel inh	HSP90 inh	Lipid droplet	HSF1 activator	HSF1 inhib
O=C(Nc1nc2ccccc2[nH]1)c1cccs1	-9.7	9.3	3.2	55.2*	37.9
O=c1c2ccccc2c(C=Nc2ccc(O)cc2)c(O)n1Cc1ccccc1	-0.9	-4.2	9.9	79.1*	54.6
CC1(C)Cc2c(C#N)c(NCCO)nc(-c3ccco3)c2CO1	9.6	0.6	12.7	-58.3	-52.3*
CCCc1nnc(NC(=O)c2nc(S(=O)(=O)Cc3ccc(C)cc3)ncc2Cl)s1	26.0	4.7	-17.9	-81.7	-80.0*
Cc1ccsc1/C=N/NC(=O)c1sccc1C	-4.8	1.8	nt	63.8*	31.1
Cc1ccc(O)c(NC(=O)CCCC(=O)O)c1	4.5	0.6	nt	-0.4	4.5
CC(=O)Nc1cccc(NC(=O)COc2ccc3c(c2)OCO3)c1	-10.8	1.4	-29.4	56.5*	25.9
O=C(CCC1CCCCC1)Nc1ccccc1-c1ccccc1	6.7	-0.7	nt	-9.5	1.9
CCOc1ccc(Nc2nc3ccccc3n2C)cc1	nt	nt	nt	72.2*	30.3
Cc1cccc(NC(=O)c2onc3c2CCCC3)n1	-2.6	27.8*	10.4	-14.1	-20.2
CCOC(=O)C1(C)NC(c2ccc(O)cc2)C2C(=O)N(c3ccccc3)C(=O)C21 (stereo not drawn)	1.0	-0.4	6.7	-64.8	-53.6*
O=C(CCS(=O)(=O)c1ccc(Br)cc1)NCc1ccco1	6.0	-3.5	-7.1	8.0	-4.8
COc1ccc(Nc2nc(N)nc(CSc3nc(C)cc(C)n3)n2)cc1	-1.7	3.8	-6.8	-91.6	-88.8*
CCOC(=O)Cc1nnc2c(Nc3ccccc3F)nc3nonc3n12	13.6	9.8	-8.6	-79.0	-73.8*
O=C1CC(N2CCCCC2)C(=O)N1c1ccccc1 (stereo not drawn)	-3.0	-1.7	4.5	-61.8	-53.0*
Cc1cccc(NC(=O)CSc2nnc(Cc3ccccc3)o2)c1	-6.9	2.2	20.3	8.0	3.1
Cc1[nH]c(C)c(S(=O)(=O)N2CCN(c3ccccc3)CC2)c1C(=O)N1CCCC1	11.3	1.4	-4.1	2.8	-1.9
Cc1ccc(NNC(=O)c2ccno2)c(C)c1	-0.7	1.9	nt	68.4*	19.1
CCOc1ccc(NCc2nc3ccccc3n2CCOc2ccccc2)cc1	-8.8	2.1	-20.4	-60.6	-52.4*
CN(Cc1cccc(Cl)c1Cl)CC(O)COc1ccccc1 (stereo not drawn)	-15.9	-1.8	-23.5	10.7	2.0
COc1ccc(Nc2nc(N)nc(CSc3nccn3C)n2)cc1	3.9	2.5	-0.1	54.9*	8.9
CSc1ccccc1C(=O)Nc1cccc(N(C)S(C)(=O)=O)c1	0.7	-1.6	11.8	-0.1	0.7
O=c1c2[nH]c3ccc(F)cc3c2nc2n1CCCS2	-6.1	0.1	25.0	5.7	10.7
CCC(CC)CN1CCN=C1N(C)C	15.0	-4.0	-14.9	4.3	-2.5
CCCN(Cc1ccccc1)C(=S)NC(=O)c1ccccc1[N+](=O)[O-]	-1.6	-1.2	-6.7	-67.5	-59.6*
Cc1ccc(Cl)c2c1=NC(=O)C=2c1[nH]c(=S)[nH]c1O	-8.8	-1.2	5.2	125.5*	58.5
CCCCCn1c(NC(=O)c2ccco2)c(S(=O)(=O)c2ccc(C)cc2)c2nc3ccccc3nc21	26.5	16.4*	nt	41.9	29.5

High-throughput results deposited in PubChem by several laboratories.
